The results in this text go back to ChEMBL document CHEMBL5696442, “Discovery of type II inhibitors of TGFβ-activated kinase 1 (TAK1) and mitogen-activated protein kinase kinase kinase kinase 2 (MAP4K2)” (J Med Chem, 2015).

Molecules are shown by their SMILES.

The target in experiment [1] is Calcium/calmodulin-dependent protein kinase type 1 (Homo sapiens) (UniProt Q14012). Briefly: Inhibition of CAMK1 alpha Lys1 labeling site in human A-375 cells at 0.5 uM by KiNativ Profiling analysis relative to control. The class given is cell-based. In short, it runs like this: (§1)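 Intact A375 melanoma cells were treated with compound at 5 or 0.5 μM, then lysed. Lysate kinases were labeled with a lysine-reactive ATP or ADP-biotin probe (KiNativ). Inhibition is read as protection of each kinase labeling site from probe labeling.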
Chain of Calcium/calmodulin-dependent protein kinase type 1 (Homo sapiens) (Q14012 whole entry, looked up): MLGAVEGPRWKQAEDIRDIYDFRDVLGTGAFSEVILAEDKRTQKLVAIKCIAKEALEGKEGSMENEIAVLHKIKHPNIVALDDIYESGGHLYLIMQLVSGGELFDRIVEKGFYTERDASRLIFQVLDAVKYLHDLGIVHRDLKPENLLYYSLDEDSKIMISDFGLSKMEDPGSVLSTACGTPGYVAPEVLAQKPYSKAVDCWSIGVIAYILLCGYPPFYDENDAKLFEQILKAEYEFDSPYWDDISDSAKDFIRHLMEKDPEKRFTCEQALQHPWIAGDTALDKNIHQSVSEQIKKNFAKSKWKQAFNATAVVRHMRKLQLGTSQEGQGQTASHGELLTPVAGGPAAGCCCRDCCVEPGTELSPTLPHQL

Experiment [2] deals with T1, DNA-PK/Ku70/Ku85 (Homo sapiens) (UniProt P78527+P12956+P13010). Briefly: Inhibition of DNAPK ATP labeling site harbouring GHDEREHPFLVKGGEDLR in human A-375 cells at 5 uM by KiNativ Profiling analysis relative to control. Format: cell-based. In short, it runs like this: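 A375 melanoma cells treated live with compound at 5 μM, then lysed. Lysates were labeled with a lysine-reactive ATP or ADP-biotin probe (KiNativ). Read-out is how well the compound protects each kinase labeling site from probe labeling.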

Experiment [3] addresses Tyrosine-protein kinase Fer (Homo sapiens, UniProt P16591). Briefly: Inhibition of FER Lys1 labeling site harbouring DKTSVAVKTCKEDLPQELK in human A-375 cells at 5 uM by KiNativ Profiling analysis relative to control. The class given is cell-based.
Experiment [4] deals with T2, Mitogen-activated protein kinase kinase kinase 3 (Homo sapiens) (UniProt Q99759).
T2 sequence (whole entry): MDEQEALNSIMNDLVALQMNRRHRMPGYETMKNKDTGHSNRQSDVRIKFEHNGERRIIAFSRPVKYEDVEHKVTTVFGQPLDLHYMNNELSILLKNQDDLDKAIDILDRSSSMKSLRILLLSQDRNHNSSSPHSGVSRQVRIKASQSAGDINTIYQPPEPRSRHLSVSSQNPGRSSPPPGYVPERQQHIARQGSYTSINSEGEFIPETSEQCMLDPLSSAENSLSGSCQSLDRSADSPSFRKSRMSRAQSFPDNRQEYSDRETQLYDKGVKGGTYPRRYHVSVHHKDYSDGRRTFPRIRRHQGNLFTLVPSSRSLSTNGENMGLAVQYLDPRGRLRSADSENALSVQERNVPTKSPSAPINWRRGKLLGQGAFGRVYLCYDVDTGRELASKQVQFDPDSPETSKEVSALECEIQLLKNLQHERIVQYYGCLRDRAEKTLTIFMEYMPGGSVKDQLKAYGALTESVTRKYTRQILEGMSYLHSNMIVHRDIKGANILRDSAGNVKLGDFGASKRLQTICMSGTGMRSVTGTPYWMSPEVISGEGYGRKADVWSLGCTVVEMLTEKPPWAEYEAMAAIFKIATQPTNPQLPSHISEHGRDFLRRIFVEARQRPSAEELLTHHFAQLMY
The experiment can be described thus: Inhibition of MAP3K3 Lys1 labeling site in human A-375 cells at 5 uM by KiNativ Profiling analysis relative to control. Format: cell-based.

Experiment [5] has as its target Serine/threonine-protein kinase 24 (Homo sapiens) (UniProt Q9Y6E0). Briefly: Inhibition of MST3 ACT labeling site in human A-375 cells at 5 uM by KiNativ Profiling analysis relative to control. The class given is cell-based.
Experiment [6] has as its target T3, Aurora kinase A (Homo sapiens) (UniProt O14965).
T3 sequence (whole entry): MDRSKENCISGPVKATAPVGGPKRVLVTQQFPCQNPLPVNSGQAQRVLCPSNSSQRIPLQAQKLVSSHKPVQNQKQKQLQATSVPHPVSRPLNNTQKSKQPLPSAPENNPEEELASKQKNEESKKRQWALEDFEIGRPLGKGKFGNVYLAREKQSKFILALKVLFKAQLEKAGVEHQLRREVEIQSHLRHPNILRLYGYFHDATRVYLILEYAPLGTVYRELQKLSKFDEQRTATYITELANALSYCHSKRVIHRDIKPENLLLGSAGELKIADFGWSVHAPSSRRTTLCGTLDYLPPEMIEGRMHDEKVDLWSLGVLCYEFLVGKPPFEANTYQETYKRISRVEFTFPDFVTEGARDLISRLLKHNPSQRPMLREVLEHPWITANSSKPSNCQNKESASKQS
Briefly: Inhibition of AurA Lys2 labeling site in human A-375 cells at 0.5 uM by KiNativ Profiling analysis relative to control. The class given is cell-based. The essentials:
as §1

Experiment [7] deals with Dual specificity mitogen-activated protein kinase kinase 1 (Homo sapiens) (UniProt Q02750). The experiment can be described thus: Inhibition of MAP2K1 Lys2 labeling site harbouring IMHRDVKPSNILVNSR in human A-375 cells at 0.5 uM by KiNativ Profiling analysis relative to control. The class given is cell-based.
Chain of Dual specificity mitogen-activated protein kinase kinase 1 (Homo sapiens) (Q02750 whole entry): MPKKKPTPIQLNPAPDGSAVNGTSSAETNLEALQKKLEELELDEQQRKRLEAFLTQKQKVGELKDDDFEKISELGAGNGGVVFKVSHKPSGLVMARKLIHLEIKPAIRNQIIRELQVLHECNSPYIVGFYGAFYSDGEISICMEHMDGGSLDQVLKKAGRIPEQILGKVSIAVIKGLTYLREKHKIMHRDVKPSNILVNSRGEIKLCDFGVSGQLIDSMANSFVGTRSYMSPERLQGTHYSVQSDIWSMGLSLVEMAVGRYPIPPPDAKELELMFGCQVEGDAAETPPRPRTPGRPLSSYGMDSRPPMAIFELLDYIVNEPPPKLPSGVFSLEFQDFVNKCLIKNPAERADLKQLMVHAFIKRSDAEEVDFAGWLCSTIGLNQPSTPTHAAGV
Experiment [8] deals with Dual specificity mitogen-activated protein kinase kinase 2 (Homo sapiens) (UniProt P36507). Briefly: Inhibition of MAP2K2 Lys2 labeling site in human A-375 cells at 0.5 uM by KiNativ Profiling analysis relative to control. The class given is cell-based.
Chain of Dual specificity mitogen-activated protein kinase kinase 2 (Homo sapiens) (P36507 whole entry): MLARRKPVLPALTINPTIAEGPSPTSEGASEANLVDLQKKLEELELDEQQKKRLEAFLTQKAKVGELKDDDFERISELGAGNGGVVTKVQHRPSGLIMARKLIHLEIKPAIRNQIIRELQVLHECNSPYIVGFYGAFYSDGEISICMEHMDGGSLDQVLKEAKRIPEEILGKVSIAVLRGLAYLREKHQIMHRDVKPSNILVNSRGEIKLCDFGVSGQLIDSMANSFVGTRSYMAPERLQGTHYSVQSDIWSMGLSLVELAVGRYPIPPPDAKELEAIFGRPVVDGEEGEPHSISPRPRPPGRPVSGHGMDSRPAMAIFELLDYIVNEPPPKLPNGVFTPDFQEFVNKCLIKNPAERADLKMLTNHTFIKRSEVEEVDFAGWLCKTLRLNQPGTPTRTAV
For experiment [9], the target named is T4, Dual specificity mitogen-activated protein kinase kinase 5 (Homo sapiens) (UniProt Q13163).
T4 sequence (whole entry): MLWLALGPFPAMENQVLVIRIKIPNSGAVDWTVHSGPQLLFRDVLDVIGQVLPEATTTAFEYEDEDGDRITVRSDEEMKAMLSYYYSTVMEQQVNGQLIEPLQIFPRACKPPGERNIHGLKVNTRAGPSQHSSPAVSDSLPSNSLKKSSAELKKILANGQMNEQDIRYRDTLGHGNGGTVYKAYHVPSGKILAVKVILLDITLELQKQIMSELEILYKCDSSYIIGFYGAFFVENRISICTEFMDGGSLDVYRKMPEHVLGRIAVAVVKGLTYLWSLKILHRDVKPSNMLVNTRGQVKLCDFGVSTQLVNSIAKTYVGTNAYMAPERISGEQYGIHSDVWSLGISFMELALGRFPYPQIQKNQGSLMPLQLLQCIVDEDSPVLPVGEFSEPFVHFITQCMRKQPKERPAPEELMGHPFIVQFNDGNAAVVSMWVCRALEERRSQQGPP
Briefly: Inhibition of MAP2K5 Lys2 labeling site in human A-375 cells at 0.5 uM by KiNativ Profiling analysis relative to control. Format: cell-based.

Experiment [10] has as its target Serine/threonine-protein kinase 26 (Homo sapiens) (UniProt Q9P289). Briefly: Inhibition of MST4 ACT labeling site in human A-375 cells at 0.5 uM by KiNativ Profiling analysis relative to control. The class given is cell-based.
For experiment [11], the target named is T1, DNA-PK/Ku70/Ku85 (Homo sapiens). Briefly: Inhibition of DNAPK ATP labeling site harbouring KGGSWIQEINVAEKNWYPR in human A-375 cells at 0.05 uM by KiNativ Profiling analysis relative to control. The class given is cell-based.
The nature of experiment [12]: Inhibition of p70S6K Lys2 labeling site in human A-375 cells at 0.05 uM by KiNativ Profiling analysis relative to control. The note with it: condition cancer.
Experiment [13] addresses 3-phosphoinositide-dependent protein kinase 1 (Homo sapiens) (UniProt O15530). Briefly: Inhibition of PDK1 Protein Kinase Domain in human A-375 cells at 5 uM by KiNativ Profiling analysis relative to control.

The term inhibition denotes the change of the read-out against control, counted positive when it falls.

Chain of Serine/threonine-protein kinase 26 (Homo sapiens) (Q9P289 2-416 limits assumed): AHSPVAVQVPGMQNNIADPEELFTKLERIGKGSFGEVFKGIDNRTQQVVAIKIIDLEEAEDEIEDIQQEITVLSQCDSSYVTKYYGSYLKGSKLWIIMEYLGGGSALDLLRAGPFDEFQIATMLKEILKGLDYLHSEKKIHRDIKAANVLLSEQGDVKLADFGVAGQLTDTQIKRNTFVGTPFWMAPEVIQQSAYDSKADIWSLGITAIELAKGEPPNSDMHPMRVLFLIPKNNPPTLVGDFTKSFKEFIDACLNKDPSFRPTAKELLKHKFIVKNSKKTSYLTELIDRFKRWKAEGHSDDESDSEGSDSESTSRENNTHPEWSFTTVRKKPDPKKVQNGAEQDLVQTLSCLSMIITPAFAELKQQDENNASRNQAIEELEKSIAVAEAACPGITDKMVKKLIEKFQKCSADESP
Chain of Tyrosine-protein kinase Fer (P16591 whole entry, looked up): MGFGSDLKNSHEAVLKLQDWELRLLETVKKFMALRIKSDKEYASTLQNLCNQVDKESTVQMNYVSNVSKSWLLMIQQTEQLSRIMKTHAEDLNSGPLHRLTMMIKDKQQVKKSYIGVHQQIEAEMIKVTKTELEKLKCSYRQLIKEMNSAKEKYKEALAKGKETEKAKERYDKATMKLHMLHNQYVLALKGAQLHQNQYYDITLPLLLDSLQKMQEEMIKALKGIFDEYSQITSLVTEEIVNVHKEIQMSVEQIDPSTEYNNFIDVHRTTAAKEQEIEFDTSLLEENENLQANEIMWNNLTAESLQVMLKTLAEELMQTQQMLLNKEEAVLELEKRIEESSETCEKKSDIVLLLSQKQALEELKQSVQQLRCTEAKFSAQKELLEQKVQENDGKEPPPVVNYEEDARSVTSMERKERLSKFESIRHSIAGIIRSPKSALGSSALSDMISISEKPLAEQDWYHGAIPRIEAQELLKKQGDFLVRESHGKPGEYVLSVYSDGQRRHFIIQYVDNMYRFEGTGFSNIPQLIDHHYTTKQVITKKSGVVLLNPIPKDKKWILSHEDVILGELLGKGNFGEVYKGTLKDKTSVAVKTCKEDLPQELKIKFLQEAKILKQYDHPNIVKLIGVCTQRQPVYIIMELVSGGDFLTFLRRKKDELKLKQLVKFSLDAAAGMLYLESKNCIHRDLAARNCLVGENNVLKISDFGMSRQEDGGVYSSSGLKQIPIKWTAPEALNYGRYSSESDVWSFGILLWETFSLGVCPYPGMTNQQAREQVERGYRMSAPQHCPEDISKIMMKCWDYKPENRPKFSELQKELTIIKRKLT
Chain of 3-phosphoinositide-dependent protein kinase 1 (Homo sapiens) (O15530 whole entry, looked up, the tested form may be a part): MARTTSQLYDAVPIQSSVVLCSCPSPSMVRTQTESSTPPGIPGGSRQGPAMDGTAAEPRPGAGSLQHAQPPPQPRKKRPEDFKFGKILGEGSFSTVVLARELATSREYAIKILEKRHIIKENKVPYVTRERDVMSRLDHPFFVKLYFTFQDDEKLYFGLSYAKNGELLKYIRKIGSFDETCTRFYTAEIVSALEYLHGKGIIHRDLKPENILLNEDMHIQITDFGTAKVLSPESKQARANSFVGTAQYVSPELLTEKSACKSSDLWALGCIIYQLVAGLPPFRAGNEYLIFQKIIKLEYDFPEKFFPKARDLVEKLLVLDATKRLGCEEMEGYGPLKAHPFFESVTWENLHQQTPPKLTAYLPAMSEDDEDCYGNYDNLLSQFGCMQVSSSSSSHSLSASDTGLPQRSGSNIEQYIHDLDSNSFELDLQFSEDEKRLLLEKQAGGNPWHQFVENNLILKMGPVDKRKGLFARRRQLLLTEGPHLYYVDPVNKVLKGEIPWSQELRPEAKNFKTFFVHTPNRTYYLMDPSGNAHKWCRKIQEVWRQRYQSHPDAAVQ
Chain of Serine/threonine-protein kinase 24 (Homo sapiens) (Q9Y6E0 whole entry, looked up): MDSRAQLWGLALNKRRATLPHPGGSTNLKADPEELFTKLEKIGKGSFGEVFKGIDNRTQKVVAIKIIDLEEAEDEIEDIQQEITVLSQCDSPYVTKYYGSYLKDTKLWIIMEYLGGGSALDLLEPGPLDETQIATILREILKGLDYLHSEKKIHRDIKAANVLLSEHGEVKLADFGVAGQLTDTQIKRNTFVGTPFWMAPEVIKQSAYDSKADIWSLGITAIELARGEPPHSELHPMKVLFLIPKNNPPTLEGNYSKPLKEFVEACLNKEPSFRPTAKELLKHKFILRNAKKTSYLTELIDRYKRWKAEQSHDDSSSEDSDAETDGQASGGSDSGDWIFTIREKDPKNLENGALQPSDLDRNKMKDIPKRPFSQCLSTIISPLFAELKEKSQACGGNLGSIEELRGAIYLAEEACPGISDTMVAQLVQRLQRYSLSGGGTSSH

With `CCN1CCN(Cc2ccc(NC(=O)c3ccc(C)c(/C=C/c4cnc5[nH]ccc5c4OC)c3)cc2C(F)(F)F)CC1`, the inhibition was found to be 37% in experiment [1]; 13.8% in experiment [2]; 80.3% in experiment [3]; 80.4% in experiment [4]; 13.7% in experiment [5]; 0.7% in experiment [6]. Also, the inhibition was 19.2% in experiment [7]; 1.8% in experiment [8]; 26.1% in experiment [9]; 18.3% in experiment [10]; -3.2% in experiment [11]; 15.8% in experiment [13]. Also, the inhibition at 0.05 µM in experiment [12] is -27%.

For the compound `CCN1CCN(Cc2ccc(NC(=O)c3ccc(C)c(Oc4ccnc5[nH]ccc45)c3)cc2C(F)(F)F)CC1`, the inhibition amounted to 69.7% in [1]; 17.1% in experiment [2]; 98.1% in experiment [3]; 77.1% in experiment [4]; 35.1% in experiment [5]; 12% in [6]. Further, the inhibition was 28.4% in experiment [7]; -3.9% in experiment [8]; 16.2% in [9]; 31.3% in experiment [10]; 6.7% in experiment [11]; 9% in experiment [13]. The inhibition at 0.05 µM in experiment [12] is -7.2%.
